Assay results reported in ChEMBL document CHEMBL1811830, “Synthesis, structure and cytotoxicity of 3-C, N, S, Se substituted benzo[b]selenophene derivatives” (Eur J Med Chem, 2011).
≈ marks a conversion by molar mass, not a printed value. Calls of active or inactive are those of the source. The rule behind the calls is not given here.

Tests used:
HT-1080 [1] = assay: Induction of mitochondria mediated apoptosis in human HT1080 cells assessed as change in cell phenotype after 72 hrs by acridine orange staining based fluorescence microscopic analysis; format: functional
Method in brief: (§1)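 Adherent cells treated 72 h, 37 °C, 5% CO₂, in 96-well plates. Stained 2 min with acridine orange 10 μg/mL in PBS pH 7.4, washed once with PBS, then viewed in PBS by inverted fluorescence microscopy. Chromatin condensation shown by DNA staining: living cells green, apoptotic cells orange/yellow, necrotic cells red.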

HT-1080 [2] = assay: Cytotoxicity against human HT1080 cells assessed as nitric oxide concentration at 100 ug/ml after 72 hrs by crystal violet coloration assay (reference value: 100%); format: functional
[3] = (§2) Cytotoxicity against mouse NIH/3T3 cells after 72 hrs by MTT assay; format: cell-based, NIH3T3; details: NIH/3T3 cells, read-out: TD50
Method in brief: (§3)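 Cells from passages 1–4 after thawing, seeded at about 2–5·10⁴ cells/mL with compounds added immediately. Incubation 72 h, 37 °C, 5% CO₂. MTT read-out: medium replaced with fresh medium containing 10 mM HEPES, MTT (2 mg/mL in HBSS) added for 3 h. Dissolved in DMSO plus glycine buffer pH 10.5, absorbance 540 nm. TD50 = concentration giving 50% cell kill, averaged from CV and MTT.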

MG-22A [4] = assay: Cytotoxicity against mouse MG-22A cells assessed as nitric oxide concentration at 100 ug/ml after 72 hrs by crystal violet coloration assay (reference value: 100%); format: functional
HT-1080 [5] = assay: Cytotoxicity against human HT1080 cells after 72 hrs by MTT assay; format: functional; details: for CC50: HT-1080, 72 h, read-out: TD50 (the source's name); method in brief: as §3
MG-22A [6] = assay: Cytotoxicity against mouse MG-22A cells after 72 hrs by MTT assay; format: functional; details: for CC50: read-out: TD50 (the source's name); method in brief: as §3
NIH3T3 [7] = assay: as §2; format: cell-based; details: nih3t3, 72 h; method in brief: as §3
HT-1080 [8] = assay: Induction of apoptosis in human HT1080 cells assessed as change in cell phenotype after 72 hrs by acridine orange staining based fluorescence microscopic analysis; format: functional; method in brief: as §1
NIH3T3 [9] = assay: Induction of apoptosis in mouse NIH/3T3 cells after 72 hrs by acridine orange staining based fluorescence microscopic analysis; format: cell-based; details: nih3t3, 72 h; method in brief: as §1
HT-1080 [10] = assay: Induction of apoptosis in human HT1080 cells assessed as change in cell morphology after 72 hrs by acridine orange staining based fluorescence microscopic analysis; format: functional; method in brief: as §1
HT-1080 [11] = assay: Induction of apoptosis in human HT1080 cells assessed as nucleus fragmentation after 72 hrs by acridine orange staining based fluorescence microscopic analysis; format: functional, cell-based; method in brief: as §1

Row | SMILES | Activity (HT-1080 [1]) | Activity (HT-1080 [2]) [%] | CC50 at 72 h [3] [µg/mL] | Activity (MG-22A [4]) [%] | CC50 (HT-1080 [5]) [µg/mL] | CC50 (MG-22A [6]) [µg/mL] | Activity (NIH3T3 [7]) | Activity (HT-1080 [5]) | Activity (MG-22A [6]) | Activity (HT-1080 [8]) | Activity (NIH3T3 [9]) | Activity (HT-1080 [10]) | Activity (HT-1080 [11])
1 | O=c1c2[se]c3ccccc3c2nc2c(Cl)cc(C(F)(F)F)cn12 | Active | 2 | 31 (≈ 77.2 µM) | 8 | 3.5 (≈ 8.71 µM) | 2.75 (≈ 6.85 µM) |  |  |  |  |  |  | 
2 | CCOC(=O)c1[se]c2ccccc2c1-c1ccc(OC(C)C)cc1 |  | 9 |  | 15 |  |  | Non-toxic | inactive | inactive |  |  |  | 
3 | O=c1c2[se]c3ccccc3c2nc2ccccn12 |  | 5 | 31 (≈ 104 µM) | 7 | 3 (≈ 10 µM) | 3 (≈ 10 µM) |  |  |  | Active | Toxic |  | 
4 | Cc1csc2nc3c([se]c4ccccc43)c(=O)n12 |  | 2 | 21 (≈ 65.8 µM) | 4 |  |  |  | inactive | inactive |  |  |  | 
5 | CCOC(=O)c1[se]c2ccccc2c1C#CC1=CCCCC1 |  | 200 | 120 (≈ 336 µM) | 200 | 32.5 (≈ 91 µM) | 32 (≈ 89.6 µM) |  |  |  |  |  |  | 
6 | CCOC(=O)c1[se]c2ccccc2c1-c1cc(F)c(F)c(F)c1 |  | 6 | 100 (≈ 261 µM) | 12 |  | 81.5 (≈ 213 µM) |  | inactive |  |  |  |  | 
7 | O=c1c2[se]c3ccccc3c2nc2cnccn12 |  | 2 | 27 (≈ 89.9 µM) | 7 |  |  |  | inactive | inactive |  |  |  | 
8 | O=c1c2[se]c3ccccc3c2nc2sc3ccccc3n12 |  | 2 | 27 (≈ 76 µM) | 3 | 8.5 (≈ 23.9 µM) | 9.5 (≈ 26.7 µM) |  |  |  |  |  | Active | 
9 | CCOC(=O)c1[se]c2ccccc2c1-c1ccc(C)s1 |  | 350 | 15 (≈ 42.9 µM) | 350 | 16 (≈ 45.8 µM) | 19.5 (≈ 55.8 µM) |  |  |  |  |  |  | 
10 | CCOC(=O)c1[se]c2ccccc2c1-c1ccc(C#N)cc1 |  | 8 | 684 (≈ 1930 µM) | 7 |  |  |  | inactive | inactive |  |  |  | 
11 | CCOC(=O)c1[se]c2ccccc2c1Nc1cccnc1 |  | 12 | 1000 (≈ 2900 µM) | 9 |  |  |  | inactive | inactive |  |  |  | 
12 | O=c1c2[se]c3ccccc3c2nc2c3ncccc3ccn12 |  | 20 | 56 (≈ 160 µM) | 3 |  |  |  | inactive | inactive |  |  |  | 
13 | CCOC(=O)c1[se]c2ccccc2c1-c1ccsc1 |  | 13 | 31 (≈ 92.5 µM) | 14 |  |  |  | inactive | inactive |  |  |  | 
14 | CCOC(=O)c1[se]c2ccccc2c1C#Cc1ccccc1 |  | 15 | 614 (≈ 1740 µM) | 10 | 76 (≈ 215 µM) | 87 (≈ 246 µM) |  |  |  |  |  |  | 
15 | CCOC(=O)c1[se]c2ccccc2c1-c1ccccc1 |  | 25 | 16 (≈ 48.6 µM) | 23 | 65 (≈ 197 µM) |  |  |  | inactive |  |  |  | 
16 | CCOC(=O)c1[se]c2ccccc2c1Br |  | 14 | 896 (≈ 2700 µM) | 40 |  | 40.5 (≈ 122 µM) |  | inactive |  |  |  |  | 
17 | CCOC(=O)c1[se]c2ccccc2c1Sc1ncccn1 |  | 8 | 840 (≈ 2310 µM) | 7 |  |  |  | inactive | inactive |  |  |  | 
18 | O=c1c2[se]c3ccccc3c2nc2ccc(Cl)cn12 |  | 3 | 32 (≈ 95.9 µM) | 40 | 3 (≈ 8.99 µM) | 3 (≈ 8.99 µM) |  |  |  |  | Toxic |  | Active
